Test results published in PMC3270116 (Analytical Biochemistry, 2011).
Entries after “also recorded” stand apart in the source; their conditions may differ.

What was measured:
[1] = target: T1, serine racemase (SR) in C6 cells (Rattus norvegicus, UniProt Q76EQ0); experiment: CE-LIF measurement of intra-cellular D-Ser production in C6 cells; format: cell-based; conditions: for intra-cellular D-Ser production: 36 h, C6, n = 3
T1 sequence (Q76EQ0 1-333): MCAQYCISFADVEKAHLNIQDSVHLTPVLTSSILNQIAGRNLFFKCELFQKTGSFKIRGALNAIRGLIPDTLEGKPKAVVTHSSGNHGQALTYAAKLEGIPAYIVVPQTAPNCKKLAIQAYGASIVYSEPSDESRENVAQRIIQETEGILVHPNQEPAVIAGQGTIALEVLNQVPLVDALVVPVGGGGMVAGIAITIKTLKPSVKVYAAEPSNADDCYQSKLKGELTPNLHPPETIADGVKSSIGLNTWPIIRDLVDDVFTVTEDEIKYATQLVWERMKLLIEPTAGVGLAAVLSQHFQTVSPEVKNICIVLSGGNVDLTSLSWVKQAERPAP
Procedure, shortened: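 C6 cells in DMEM with L-Gln, 10% FBS and 1% penicillin/streptomycin were grown at 37 °C in 5% CO2 to >70% confluence. They were then incubated for 36 h in medium with substrate amino acid (0–20 mM) or inhibitor amino acid (0–8 mM), in triplicate. ACN extracts with D-Arg internal standard were FITC-labelled, then run by CE-LIF in 0.5 mM HP-β-CD/80 mM borate, pH 9.3. D-Ser was quantified by area ratio to FITC-D-Arg.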

[2] = target: T2, serine racemase (SR) in HepG2 cells (Homo sapiens, UniProt Q9GZT4); experiment: CE-LIF measurement of intra-cellular D-Ser production in HepG2 cells; format: cell-based; conditions: for intra-cellular D-Ser production: 36 h, HepG2, n = 3
T2 sequence (Q9GZT4 1-340): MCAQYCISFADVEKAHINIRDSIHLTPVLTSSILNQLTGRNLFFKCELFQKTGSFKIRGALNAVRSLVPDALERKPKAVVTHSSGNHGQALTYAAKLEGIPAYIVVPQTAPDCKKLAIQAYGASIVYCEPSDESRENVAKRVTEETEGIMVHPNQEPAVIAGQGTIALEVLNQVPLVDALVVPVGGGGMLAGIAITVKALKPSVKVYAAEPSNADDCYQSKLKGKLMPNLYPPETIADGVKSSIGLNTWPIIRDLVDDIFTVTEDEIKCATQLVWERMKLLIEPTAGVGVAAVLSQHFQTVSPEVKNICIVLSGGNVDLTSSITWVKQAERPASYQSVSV
Procedure, shortened: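 Medium for HepG2 was EMEM with 1% L-Gln, 10% FBS, 1% sodium pyruvate and 1% penicillin/streptomycin. Cells at >70% confluence (37 °C, 5% CO2) were exposed for 36 h to medium with substrate amino acid (0–20 mM) or inhibitor amino acid (0–8 mM), in triplicate. Cell extracts in ACN with D-Arg internal standard were FITC-derivatized. CE-LIF used 0.5 mM HP-β-CD in 80 mM borate, pH 9.3, with D-Ser quantified against FITC-D-Arg.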

[3] = target: purified recombinant human SR; conditions: cited from earlier work
[4] = system: SR protein (monomer and dimer) in PC-12 cells; experiment: Western blot of SR protein expression in PC-12 cells; format: cell-based, rat; conditions: 36-h treatment; for expression of the SR dimer relative to control: normalized to β-actin, n=2
Procedure, shortened: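 Lysates were BCA-assayed, and 20 μg protein per lane was run on reducing 4–12% SDS-PAGE and moved to PVDF. Blots were blocked in 5% milk, probed with a […] SR antibody, then an HRP secondary, and detected by ECL. Bands were quantified by densitometry, normalised to β-actin, n=2.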

[5] = system: SR purified from mouse brain; conditions: cited from earlier work
[6] = target: T3, serine racemase (SR) in PC-12 cells (Rattus norvegicus, UniProt Q76EQ0); experiment: CE-LIF measurement of intra-cellular D-Ser production in PC-12 cells; format: cell-based; conditions: for intra-cellular D-Ser production: 36 h, PC-12, n = 3
T3 sequence (Q76EQ0 1-333): T1 sequence (Q76EQ0 1-333)
Procedure, shortened: (§1)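 PC-12 cells were kept in RPMI-1640 with 10% horse serum and 5% FBS, and 1321N1 cells in DMEM with 10% FBS. […] Pellets were spiked with D-Arg internal standard, ACN-extracted, dried and FITC-labelled. CE-LIF used 0.5 mM HP-β-CD in 80 mM borate, pH 9.3.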

[7] = target: T4, serine racemase (SR) in 1321N1 cells (Homo sapiens, UniProt Q9GZT4); experiment: CE-LIF measurement of intra-cellular D-Ser production in 1321N1 cells; format: cell-based; conditions: for intra-cellular D-Ser production: 36 h, 1321N1, n = 3
T4 sequence (Q9GZT4 1-340): T2 sequence (Q9GZT4 1-340)
Procedure, shortened: as §1

primary microglia = conditions: LPS 100 ng/ml; cited from earlier work

NCC(=O)O [Gly, glycine]
reduction in intra-cellular D-Ser concentrations ([1]; C6, Gly 0.25 to 8.0 mM added to incubation buffer): 97% | intra-cellular D-Ser production ([1]; Gly 0.25 mM in media): 3.74 ± 0.12 | intra-cellular D-Ser production ([1]; Gly 0.50 mM in media): 3.49 ± 0.17 | intra-cellular D-Ser production ([1]; Gly 1.0 mM in media): 3.15 ± 0.13 | intra-cellular D-Ser production ([1]; Gly 2.0 mM in media): 1.69 ± 0.14 | intra-cellular D-Ser production ([1]; Gly 4.0 mM in media): 0.51 ± 0.11 | intra-cellular D-Ser production ([1]; Gly 6.0 mM in media): 0.41 ± 0.07 | intra-cellular D-Ser production ([1]; Gly 8.0 mM in media): 0.11 ± 0.07 | intra-cellular D-Ser production ([2]; Gly 0.25 mM in media): 14.96 ± 0.91 | intra-cellular D-Ser production ([2]; Gly 0.50 mM in media): 13.85 ± 0.22 | intra-cellular D-Ser production ([2]; Gly 1.0 mM in media): 10.88 ± 0.17 | intra-cellular D-Ser production ([2]; Gly 2.0 mM in media): 10.77 ± 0.14 | intra-cellular D-Ser production ([2]; Gly 4.0 mM in media): 10.31 ± 0.32 | intra-cellular D-Ser production ([2]; Gly 6.0 mM in media): 8.60 ± 0.12 | intra-cellular D-Ser production ([2]; Gly 8.0 mM in media): 7.78 ± 0.27 | Ki [3]: 0.37 mM | SR dimer or SR monomer expression relative to control ([4]; PC-12, Gly 6 mM): neither of these treatments produced a significant change; also recorded: without causing a significant change | reduction in the D-Ser production ([5]; 2 mM Gly in incubation media): 80% | Ki ([5]; competitive inhibitor): 0.15 mM | intra-cellular D-Ser production ([6]; Gly 0.25 mM in media): 15.91 ± 1.72 | intra-cellular D-Ser production ([6]; Gly 0.50 mM in media): 13.86 ± 2.02 | intra-cellular D-Ser production ([6]; Gly 1.0 mM in media): 11.59 ± 2.43 | intra-cellular D-Ser production ([6]; Gly 2.0 mM in media): 8.30 ± 0.51 | intra-cellular D-Ser production ([6]; Gly 4.0 mM in media): 7.82 ± 0.49 | intra-cellular D-Ser production ([6]; Gly 6.0 mM in media): 4.64 ± 1.36 | intra-cellular D-Ser production ([6]; Gly 8.0 mM in media): 2.72 ± 0.44 | decrease in intra-cellular D-Ser ([6]; PC-12, 6 mM Gly): 77% | IC50 ([6]; read-out: IC50 for the Gly inhibition of SR, PC-12, 36 h, n = 3): 1.24 ± 0.39 mM | reduction in intra-cellular D-Ser concentrations ([7]; 1321N1, Gly 0.25 to 8.0 mM added to incubation buffer): 35% | intra-cellular D-Ser production ([7]; Gly 0.25 mM in media): 9.05 ± 2.48 | intra-cellular D-Ser production ([7]; Gly 0.50 mM in media): 8.34 ± 2.16 | intra-cellular D-Ser production ([7]; Gly 1.0 mM in media): 7.38 ± 2.01 | intra-cellular D-Ser production ([7]; Gly 2.0 mM in media): 6.69 ± 1.80 | intra-cellular D-Ser production ([7]; Gly 4.0 mM in media): 6.53 ± 1.98 | intra-cellular D-Ser production ([7]; Gly 6.0 mM in media): 6.32 ± 1.83 | intra-cellular D-Ser production ([7]; Gly 8.0 mM in media): 6.29 ± 1.04 | IC50 ([7]; read-out: IC50 for the Gly inhibition of SR, 1321N1, 36 h, n = 3): 0.68 ± 0.15 mM

N[C@@H](CO)C(=O)O [L-Ser, L-serine]
EC50 [1]: 9.37 ± 0.17 mM | increase in intra-cellular D-Ser levels ([1]; C6, L-Ser 2.0 to 20.0 mM added to incubation buffer): 533% | intra-cellular D-Ser production ([1]; L-Ser 2 mM in media): 2.91 ± 0.17 | intra-cellular D-Ser production ([1]; L-Ser 4 mM in media): 3.05 ± 0.08 | intra-cellular D-Ser production ([1]; L-Ser 6 mM in media): 3.60 ± 0.14 | intra-cellular D-Ser production ([1]; L-Ser 8 mM in media): 7.17 ± 0.27 | intra-cellular D-Ser production ([1]; L-Ser 10 mM in media): 10.63 ± 0.45 | intra-cellular D-Ser production ([1]; L-Ser 15 mM in media): 15.64 ± 0.10 | intra-cellular D-Ser production ([1]; L-Ser 20 mM in media): 16.07 ± 0.16 | EC50 [2]: 7.87 ± 2.09 mM | increase in intra-cellular D-Ser levels ([2]; HepG2, L-Ser 2.0 to 20.0 mM added to incubation buffer): 50% | intra-cellular D-Ser production ([2]; L-Ser 2 mM in media): 15.48 ± 0.26 | intra-cellular D-Ser production ([2]; L-Ser 4 mM in media): 16.21 ± 0.21 | intra-cellular D-Ser production ([2]; L-Ser 6 mM in media): 17.53 ± 1.70 | intra-cellular D-Ser production ([2]; L-Ser 8 mM in media): 18.50 ± 1.48 | intra-cellular D-Ser production ([2]; L-Ser 10 mM in media): 20.10 ± 0.50 | intra-cellular D-Ser production ([2]; L-Ser 15 mM in media): 21.81 ± 0.35 | intra-cellular D-Ser production ([2]; L-Ser 20 mM in media): 26.28 ± 0.25 | Km ([3]; read-out: Km for L-Ser): 4 mM | SR dimer or SR monomer expression relative to control ([4]; PC-12, L-Ser 10 mM): neither of these treatments produced a significant change; also recorded: without causing a significant change | Km ([5]; read-out: Km for L-Ser): 18 mM | EC50 [6]: 5.41 ± 0.76 mM | intra-cellular D-Ser production ([6]; L-Ser 2 mM in media): 16.48 ± 1.72 | intra-cellular D-Ser production ([6]; L-Ser 4 mM in media): 21.97 ± 2.48 | intra-cellular D-Ser production ([6]; L-Ser 6 mM in media): 29.51 ± 4.93 | intra-cellular D-Ser production ([6]; L-Ser 8 mM in media): 31.46 ± 0.07 | intra-cellular D-Ser production ([6]; L-Ser 10 mM in media): 36.49 ± 1.64 | intra-cellular D-Ser production ([6]; L-Ser 15 mM in media): 38.01 ± 0.50 | intra-cellular D-Ser production ([6]; L-Ser 20 mM in media): 39.13 ± 0.36 | EC50 [7]: 9.16 ± 0.27 mM | intra-cellular D-Ser production ([7]; L-Ser 2 mM in media): 8.13 ± 0.14 | intra-cellular D-Ser production ([7]; L-Ser 4 mM in media): 9.26 ± 1.00 | intra-cellular D-Ser production ([7]; L-Ser 6 mM in media): 9.46 ± 0.87 | intra-cellular D-Ser production ([7]; L-Ser 8 mM in media): 9.54 ± 0.82 | intra-cellular D-Ser production ([7]; L-Ser 10 mM in media): 19.57 ± 0.77 | intra-cellular D-Ser production ([7]; L-Ser 15 mM in media): 21.94 ± 0.18 | intra-cellular D-Ser production ([7]; L-Ser 20 mM in media): 22.31 ± 1.27

lipopolysaccharide [LPS]
expression of the SR dimer relative to control ([4]; PC-12, LPS 10 ng/ml): 1.2 fold | expression of the SR dimer relative to control ([4]; PC-12, LPS 100 ng/ml): 1.6 fold | increase in intra-cellular D-Ser concentration ([6]; PC-12, LPS 10 ng/ml in incubation media): 2.5 fold | increase in intra-cellular D-Ser concentration ([6]; PC-12, LPS 100 ng/ml in incubation media): 3.5 fold | D-Ser levels in the incubation media (primary microglia): increased | expression of the dimeric form of SR (primary microglia): increased
